High-throughput results: PubChem, several laboratories
In the library only some 6.7% were active in any assay of this set; here they are far more common.
GRIN3A LBD mod – NR3A (human) ligand-binding domain modulation | actives 2.5% (n = 340,000) | NR3A LBD differential scanning fluorimetry, Tm shift; 0% = protein alone, 100% = glycine-bound protein | Tm shift relative to glycine control, % at 25 µM;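 active = melting temperature shift of at least 10% of the positive control shift, at one fixed dose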
T cruzi inh – blocks replication of Trypanosoma cruzi | T. cruzi beta-gal in NIH3T3, luminescence, 90 h | inhibition, % (concentration not given with the values) | actives 1.4% (n = 300,000);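 active = mean inhibition across valid replicates above about 55%, limit read from the data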;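 note: signal also drops with host cell toxicity which is not excluded here; 0% = plate median of DMSO wells and 100% = zero luminescence signal; higher percent means less beta-gal luminescence so fewer parasites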
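System: Mouse NIH/3T3 fibroblasts infected with β-gal-expressing T. cruzi Tulahuen C4 | Quantity: NIH/3T3 cells, 5,000 per well | Reagent: 5000 reporter trypomastigotes per well | Dosing: Compound pinned at 50 nL/well, DMSO | Schedule: 3 h host attachment, then at least 90 h co-culture | Detection: GalScreen luminescence, 60 min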
CHOP inh – blocks CHOP induction under ER stress; inhibition, % at 10 µM; CHO-K1 CHOP-promoter luciferase, tunicamycin-induced, 15-18 h; actives 3.8% (n = 220,000);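 active = compounds that reduced the stress-induced luciferase reporter signal by more than about 70% of percent inhibition, limit read from the data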;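 note: 0% = tunicamycin plus vehicle and 100% = wells without tunicamycin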
PREPL inhibitor – human PREPL enzyme inhibition | AID 2751 | actives 0.68% (n = 320,000) | inhibition, % at 5.96 µM | recombinant PREPL, fluorescence polarization activity-based probe; in the data active = inhibition above about 43%;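 note: 0% = enzyme with DMSO and 100% = wells lacking enzyme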
Target sequence (Q4J6C6 whole entry, looked up): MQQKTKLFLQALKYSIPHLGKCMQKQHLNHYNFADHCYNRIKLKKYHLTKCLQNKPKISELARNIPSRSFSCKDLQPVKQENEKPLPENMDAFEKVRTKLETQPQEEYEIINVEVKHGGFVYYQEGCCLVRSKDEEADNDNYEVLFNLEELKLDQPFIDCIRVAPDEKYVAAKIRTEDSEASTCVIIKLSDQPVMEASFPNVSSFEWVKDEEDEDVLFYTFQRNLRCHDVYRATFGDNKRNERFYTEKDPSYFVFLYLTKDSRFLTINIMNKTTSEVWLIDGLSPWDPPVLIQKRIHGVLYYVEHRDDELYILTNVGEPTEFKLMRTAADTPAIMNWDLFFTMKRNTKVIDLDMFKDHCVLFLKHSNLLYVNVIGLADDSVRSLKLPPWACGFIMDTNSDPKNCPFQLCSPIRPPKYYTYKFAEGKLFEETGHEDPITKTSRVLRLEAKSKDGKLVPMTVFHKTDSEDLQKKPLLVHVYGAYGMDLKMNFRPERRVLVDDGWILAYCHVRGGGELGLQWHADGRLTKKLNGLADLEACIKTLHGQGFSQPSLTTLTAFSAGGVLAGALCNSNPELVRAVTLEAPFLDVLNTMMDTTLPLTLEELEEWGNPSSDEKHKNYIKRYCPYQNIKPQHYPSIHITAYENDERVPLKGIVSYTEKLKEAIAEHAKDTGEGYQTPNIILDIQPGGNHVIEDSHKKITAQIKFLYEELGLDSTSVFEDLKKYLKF
Beta apoptosis – blocks beta cell apoptosis. protection from apoptosis, % (test concentration not listed). actives 0.8% (n = 300,000). INS-1E cytokine-induced death, ATP luminescence, 48 h; percent of positive-control rescue, neutral wells zero;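 active = Every replicate reaches about 75%, or at least half do and their mean reaches it too, limit read from the data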;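 note: 0% = cytokine-treated negative control wells and 100% = positive control rescue; higher means more ATP so stronger rescue from cytokine killing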
CSC inhib – blocks cancer stem cells; actives 1.1% (n = 300,000); cancer stem cell-like cells viability, luminescence; inhibition, % at 7.5 µM; in the data active = inhibition above about 75%; tested in HMLE shEcad cells
The depositor's hits bear a star; / = no result given.

SMILES | GRIN3A LBD mod | T cruzi inh | CHOP inh | PREPL inhibitor | Beta apoptosis | CSC inhib
Clc1ccc(C2=NCCN2)cc1 | 0 | 62* | 4 | 15 | -13 | 6
COC(=O)c1ccc(OC(=O)C2CSC3(C)CCC(=O)N23)cc1 (centres undefined) | 0 | -1 | / | -9 | -8 | -13
COc1ccc(-c2sc3ccccc3c2/C=C/c2ccc(N)cc2)cc1 | -2 | / | / | 25 | 0 | 97*
CCCCCC(=O)Nc1cccc(C2=NOC3(C2)C[C@@H](C(N)=O)N(C(=O)c2ccc(Cl)cc2)C3)c1 (some centres undefined) | -18 | 60* | 9 | 8 | -21 | -10
Cn1c(=O)c2c(ncn2CC(=O)Nc2nc(-c3ccccc3Cl)cs2)n(C)c1=O | -9 | -17 | 19 | -8 | -1 | /
Oc1ccccc1-c1cc(-c2ccccc2)no1 | 19* | -2 | 44 | -15 | 0 | 8
CCCCOc1cccc(C(=O)Nc2ccc(NC(=O)c3cccs3)cc2)c1 | 22* | -1 | / | 4 | 5 | /
CC(=O)Nc1cccc(-c2nc3ccc(NC(C)=O)cc3s2)c1 | 16* | -7 | -29 | -9 | -3 | -2
COC(=O)c1cc(NC(=O)CSc2nncn2C)cc(C(=O)OC)c1 | 11* | -2 | -4 | 3 | -3 | /
CCNCCNC(=O)c1c(O)c2ccccc2n(CC)c1=O | 4 | 5 | 0 | 8 | 2 | -7
COc1nc(-c2ccncc2)nc2ccccc12 | -1 | -8 | 25 | -2 | 5 | -13
Cc1ccc(NC(=O)C2c3ccccc3Oc3ccccc32)c(C)c1 | -1 | 9 | 48 | -2 | 4 | -14
CCNc1nc(Oc2ccc(F)cc2)cc(C(F)(F)F)n1 | 2 | -8 | 52 | 10 | / | 4
CC(=O)c1ccccc1OCC(O)CN1CCN(CCN2C(=O)c3cccc4cccc(c34)C2=O)CC1 (centres undefined) | 2 | 52 | 31 | 5 | 15 | 5
O=C(CNc1cccc(S(=O)(=O)N2CCOCC2)c1)Nc1ccccc1F | 2 | -12 | / | 30 | 2 | -18
CCc1nc2ccc(C)cc2c(C(=O)NC2CCCCC2C)c1C (centres undefined) | 3 | 2 | 0 | 16 | 3 | -1
CC(C(=O)Nc1ccccc1C(=O)O)n1c(C(F)(F)F)nc2ccccc21 (centres undefined) | 1 | 71* | 6 | -10 | 2 | -3
COC(=O)C1CCN(C(=O)CN2C(=O)NC(CC(C)C)C2=O)CC1 (centres undefined) | 0 | / | / | 9 | 2 | -16
Nc1nc(CSCCO)nc(Nc2ccc(F)cc2)n1 | 1 | -12 | 11 | 4 | 2 | 8
Cc1cc(C(=O)NNC(=O)c2ccc(NC(=O)CC#N)cc2)c(C)o1 | 0 | / | / | -4 | -2 | -16
CCc1nc(Nc2cccc(F)c2)c2oc3ccccc3c2n1 | 12* | 5 | / | -6 | 7 | 14
CCN1C(=O)[C@@H]2[C@@H](c3ccc(-c4ccc(OC)cc4)cc3)N3CCC[C@@]3(C(=O)OC)[C@@H]2C1=O | -1 | -8 | / | 5 | -3 | 22
O=C(O)C1C(c2ccccc2)c2ccccc2C(O)C1CO (centres undefined) | 0 | / | / | / | / | /
CC1CCc2cc(F)ccc2N1C(=O)c1ccncc1 (centres undefined) | 2 | -1 | 17 | -1 | -6 | -8
Cc1ccc2nc(-c3ccc(NC(=O)CCN4C(=O)c5ccccc5C4=O)cc3)sc2c1 | 18* | -13 | 45 | 8 | 1 | 28
SMILES | GRIN3A LBD mod | T cruzi inh | CHOP inh | PREPL inhibitor | Beta apoptosis | CSC inhib
O=C(/C=C/c1ccc(Cl)cc1)NC(=S)Nc1ccc(NC(=O)c2ccco2)cc1 | 34* | -78 | -13 | -34 | -1 | 20
CC(=O)c1ccc(-c2ccc(C(=O)Nc3nc(C)c(C(C)=O)s3)o2)cc1 | -5 | / | / | 17 | 5 | /
O=S1(=O)NC(CC2=CCCCC2)C2CCCCC2O1 (centres undefined) | -1 | 19 | / | 6 | 0 | -10
Oc1c(Br)cc(Br)cc1C=Nc1ccc2c(c1)OCO2 | -8 | -3 | 40 | 12 | 1 | 12
Cc1ccccc1NC(=O)Nc1nnc(Cc2ccc([N+](=O)[O-])cc2)s1 | -3 | 13 | 91* | -15 | 6 | /
N#CCCN(C(=O)COC(=O)CCN=C1NS(=O)(=O)c2ccccc21)c1ccc(F)cc1 | 2 | -5 | / | -3 | -4 | -7
Cc1cccc(NC(=O)Cc2nc(-c3c[nH]c(C(=O)N4CCCC4)c3)cs2)c1 | -1 | / | / | / | / | /
CC(C)(C)[C@H]1C=C(C(=O)NCc2nc3ccccc3[nH]2)O[C@@H](OCc2ccc(CO)cc2)C1 | -7 | 4 | 13 | 3 | 0 | -9
